Assays:
MSK = settings: read-out: IC50 as MSK inhibitor; cited from earlier work
PKA = settings: cited from earlier work
endogenous human ATXN1 = assay: SCA1 patient iPSC-derived neuronal cells, western blot of ATXN1; type: cell-based; settings: 10 μM, two-day treatment
Method in brief: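 NPCs differentiated 7 days in DMEM/F12 with 100 ng/ml FGF8, 200 ng/mL SHH and 1:100 N2; β-III tubulin-stained. Treated 2 days with 10 μM test compound, lysed in Tris-Triton buffer. Western blot: MoAb-17 (1 ng/μl) for pS776, 11750 for total ATXN1, GAPDH-normalised.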

PKA CαM120A [1] = target: T1, PKA CαM120A (Mus musculus, UniProt P05132, M121A); assay: Atxn1 2Q/2Q; type: cell-based
mice = settings: mouse
Atxn1[66Q] and Atxn1[2Q] = assay: GSK690693 treatment in Atxn1 66Q/2Q cerebellar slice cultures; type: cell-based, mouse; settings: 10 μM
PKA CαM120A [2] = target: T1, PKA CαM120A; type: biochemical
PKA pathway = settings: postnatal day 7 ATXN1[82Q] mouse cerebellar slices; cited from earlier work
[3] = system: RFP-ATXN1[82Q] in DAOY cells; assay: Live cell imaging of DAOY cells stably expressing RFP-ATXN1[82Q]; type: cell-based, human
Method in brief: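 DAOY cells stably carrying RFP-ATXN1[82Q]-IRES-YFP, grown on 35 mm plates and moved to imaging chambers heated to 37 °C. At time zero, 10 nM test compound or DMSO vehicle was added. Brightfield and RFP images were taken every 2 minutes on an inverted fluorescence microscope.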

CαM120A = CαM120A (Mus musculus, UniProt P05132, M121A); assay: 1-NM-PP1 delivered in vivo; settings: cage drinking water or intra-cerebro-ventricular injections, data not shown
[4] = mice, delivered in drinking water or by IP injection; cited from earlier work
[5] = one day of exposure, P10 slices
[6] = 20 μM 1-NM-PP1, three-day incubation, vs no treatment or DMSO

## CCn1c(-c2nonc2N)nc2cncc(CNC3CCNCC3)c21 [SB-747651A]
MSK
  IC50: 11 nM
PKA
  inhibitory activity towards PKA relative to MSK (less): approximately 10 fold

## CCn1c(-c2nonc2N)nc2c(C#CC(C)(C)O)ncc(OC[C@H]3CCCNC3)c21 [GSK690693, 4-[2-(4-Amino-1,2,5-oxadiazol-3-yl)-1-ethyl-7-[(3S)-3-piperidinylmethoxy)-1H-imidazo[4,5-c]pyridin-4-yl]-2-methyl-3-butyn-2-ol]
Endogenous human ATXN1
  reduction of endogenous ATXN1 levels: 44%
PKA CαM120A [1]; 10 μM GSK690693, two days
  amount of Atxn1[2Q] protein: significantly decreased
  pan-PKA substrate phosphorylation: dramatically decreased
mice
  toxicity in vivo: very toxic with treated mice having seizures
Atxn1[66Q] and Atxn1[2Q]; by 5 days of treatment
  S776 phosphorylation status (MoAB-17 blot): decrease in pS776
Atxn1[66Q] and Atxn1[2Q]; by one day of treatment
  phosphorylation of other cerebellar proteins with PKA consensus site RRX(S/T) (pan-PKA substrates antibody): Inhibition
Atxn1[66Q] and Atxn1[2Q]; five days
  reduction of Atxn1[2Q] level: 68%
  reduction of Atxn1[66Q] level: 70%
Atxn1[66Q] and Atxn1[2Q]; [5]
  reduction of Atxn1[2Q] level: 22%
  reduction of Atxn1[66Q] level: 29%
Atxn1[66Q] and Atxn1[2Q]; three days
  reduction of Atxn1[2Q] level: 54%
  reduction of Atxn1[66Q] level: 56%
PKA
  IC50s for AGC kinase family members including PKA (in words): nanomolar
PKA CαM120A [2]; Cα M120A cerebellar extracts as kinase source
  concentration that blocks ATXN1[30Q]-S776 phosphorylation: ≤ 10 nM

## C=C[C@@]1(C)CC(=O)[C@]2(O)[C@@]3(C)[C@@H](O)CCC(C)(C)[C@@H]3[C@H](O)[C@H](OC(C)=O)[C@@]2(C)O1 [forskolin]
PKA pathway
  dendritic morphology of cerebellar slices: enhanced dendritic morphological abnormalities

## CN[C@@H]1C[C@H]2O[C@@](C)([C@@H]1OC)n1c3ccccc3c3c4c(c5c6ccccc6n2c5c31)C(=O)NC4 [Staurosporine]
[3]; 10 nM staurosporine, as early as two minutes post-treatment, continued to decrease out to six minutes, 37 °C
  RFP-ATXN1[82Q] signal: substantially diminished
[3]; after four minutes of exposure to staurosporine
  fluorescently tagged ATXN1[82Q] detectability: no longer detectable

## CC(C)(C)n1nc(Cc2cccc3ccccc23)c2c(N)ncnc21 [1-NM-PP1]
CαM120A
  inhibition of CαM120A in vivo: failed
PKA CαM120A [1]; [6]
  level of Atxn1[2Q] protein: failed to affect
  phosphorylation of pan-PKA substrates: failed to affect
[4]
  blood brain barrier crossing: cross the blood brain barrier
PKA CαM120A [2]; 10 μM 1-NM-PP1, the highest dose tested
  inhibition of S776 phosphorylation: Subtle inhibition

— PMC6028938 (Neurobiology of disease, 2018)
